Compound activity as filed in PubChem BioAssay.
Rows were chosen to be rich in hits. Some 2.5% of all compounds tested hit in one or more screens of this group.
HGIII-sPLA2 inh: Blocks human group III sPLA2 activity. Q9NZ20. QFRET BODIPY PC-A2 liposome hydrolysis, fluorescence. inhibition, % at 12.2 µM. 370,000 compounds, 0.56% hits;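 active = inhibition above mean plus 3 SD of compounds lying within the high and low control bounds, cut at about 19% in these data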;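 also: 0% = median of test compound wells and 100% = no enzyme DMSO wells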
MC4R antag cAMP: antagonists of human melanocortin 4 receptor (MC4R); inhibition, % at 6.5 µM; P32245; MC4R-expressing cells, MTII-stimulated cAMP, LANCE TR-FRET; AID 540295; 360,000 compounds, 0.48% hits;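 active = inhibition above its plate's cutoff, the mean of tested wells on that plate plus 3 SD, cut at about 29% in these data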;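 also: 0% = Melanotan II alone and 100% = Melanotan II plus saturating MCL0020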
Target sequence (P32245 whole entry, looked up): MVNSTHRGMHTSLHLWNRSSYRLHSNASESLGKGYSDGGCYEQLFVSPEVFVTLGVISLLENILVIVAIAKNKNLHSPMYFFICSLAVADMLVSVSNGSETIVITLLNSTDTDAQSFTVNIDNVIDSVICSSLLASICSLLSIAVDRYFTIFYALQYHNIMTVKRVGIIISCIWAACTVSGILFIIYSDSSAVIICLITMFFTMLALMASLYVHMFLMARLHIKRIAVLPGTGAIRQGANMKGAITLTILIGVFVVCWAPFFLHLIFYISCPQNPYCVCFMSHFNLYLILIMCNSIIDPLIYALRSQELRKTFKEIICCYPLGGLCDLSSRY
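Material: U2OS-MC4R stable cell line | Reagent: Melanotan II challenge after compound preincubation | Doses: One concentration, 6.5 µM nominal | Incubation: 30-min compound preincubation, 1-h Melanotan II challenge, 1-h detection, room temperature | Signal: TR-FRET cAMP assay | Replicates: One well per compound, no replicates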
A1 inh: inhibitors of the anti-apoptotic protein A1, read as caspase activation. MEF A1-2A-BIM cells, Caspase-Glo 3/7 luminescence, 3 h; percent of clofoctol response, vehicle zero. caspase activation, % (no concentration beside the values). 330,000 compounds, 0.066% hits;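 active = over half of replicate activation scores above 10%, or exactly half above 10 with the replicate mean above 10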
MC4R barr agon: agonists of human melanocortin 4 receptor (MC4R) beta-arrestin | U2OS MC4R beta-arrestin complementation, luminescence; percent of melanotan II response, DMSO zero | activation, % at 8.9 µM | 360,000 compounds, 0.98% hits | P32245 | AID 540308;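 active = activation above a per-plate cutoff, the mean activation of sample wells on that plate plus 3 SD, cut at about 8% in these data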
Exocytosis inh: lytic granule exocytosis inhibition | AID 651702 | inhibition, % at 10 µM | 360,000 compounds, 0.66% hits | TALL-104 LAMP-1 surface exposure, flow cytometry; cells stimulated with thapsigargin and PMA;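 active = inhibition above about 55%, limit read from the data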
NTR1 ag: activates human neurotensin receptor 1 | AID 493036 | 330,000 compounds, 0.17% hits | NTR1-U2OS beta-arrestin-GFP spot imaging, agonist mode | P30989 | activation, % at 20 µM;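 active = activation at or above 40% of the spot to cytoplasm intensity ratio, with at least 20 cells analyzed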;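 also: 0% = DMSO without peptide and 100% = 100 nM NTR1 peptide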
Target sequence (P30989 whole entry, looked up): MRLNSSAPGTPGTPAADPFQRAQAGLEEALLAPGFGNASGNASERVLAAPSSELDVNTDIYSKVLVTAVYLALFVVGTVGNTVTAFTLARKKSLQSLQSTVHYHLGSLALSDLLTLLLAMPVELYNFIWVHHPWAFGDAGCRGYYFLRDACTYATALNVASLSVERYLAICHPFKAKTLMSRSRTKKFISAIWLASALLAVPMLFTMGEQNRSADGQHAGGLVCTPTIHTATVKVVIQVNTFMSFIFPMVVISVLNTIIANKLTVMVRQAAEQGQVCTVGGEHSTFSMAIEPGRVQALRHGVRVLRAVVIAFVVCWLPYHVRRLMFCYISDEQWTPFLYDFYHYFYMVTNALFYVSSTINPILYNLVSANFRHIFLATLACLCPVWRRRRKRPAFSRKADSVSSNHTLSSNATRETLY
* = called active by the depositor; nt = not tested or not shown.

SMILES	HGIII-sPLA2 inh	MC4R antag cAMP	A1 inh	MC4R barr agon	Exocytosis inh	NTR1 ag
N#C/C(=C\c1c[nH]c2ccc(Br)cc12)c1ccccn1	-3.1	13.1	1.8	3.5	1.2	51.0*
Cc1ccc2c(CC(=O)Nc3ccc4nc(N5CCOCC5)sc4c3)coc2c1	-16.2	9.2	nt	1.5	17.3	nt
COc1ccccc1N(CC(=O)NCCc1ccccc1)C(=O)CCC(=O)Nc1ccccn1	-3.9	-0.2	-0.1	0.3	17.3	-1.7
CC(C)(C)c1ccc(C(=O)NNC(=O)c2ccc(Cl)cc2)cc1	-12.2	4.5	0.0	1.0	-3.8	5.5
CC(C)C(NS(=O)(=O)c1cccc2nsnc12)C(=O)NC1CCCCC1 (stereo not given)	4.4	7.4	-0.2	-0.8	-1.2	-0.4
COc1ccccc1C(=O)Oc1ccccc1C(=O)Nc1ccccc1	4.0	19.1	-2.3	1.1	-2.0	0.8
CCN1C(=O)/C(=C\c2ccc(F)cc2)N=C1SCC(=O)NCc1ccco1	-4.6	2.0	-0.1	8.6*	1.5	0.5
O=C(NCCCN1CCOCC1)NC12CC3CC(CC(C3)C1)C2	-4.9	-1.0	0.7	-1.3	-1.6	-0.5
Cc1cc(C)cc(N=Cc2c(O)c3ccccc3oc2=O)c1	-0.5	-0.7	10.3*	-0.6	-0.5	3.1
Cc1cc(NC(=O)COc2ccc(C(C)(C)C)cc2)no1	0.7	-0.9	nt	0.0	6.7	2.5
COc1ccc(C(=O)Nc2cccc(C(C)=O)c2)cc1S(=O)(=O)N1CCOCC1	-0.9	1.3	0.5	1.7	-1.7	-0.2
COc1ccc(-c2cc3c(=O)n(CC(=O)NCc4ccc(C)cc4)ncn3n2)cc1	-5.8	6.4	0.7	9.1*	1.0	-2.3
COC(=O)C1=C(C(=O)OC)SC2(S1)C(C(=O)OC)=C(C(=O)OC)SC1=C2c2cc(C)ccc2NC1(C)C	-1.4	53.3*	0.2	-1.4	6.7	6.8
CC(C)CN(Cc1cc(=O)oc2cc(-c3ccccc3)c(O)cc12)CC(C)C	-1.3	11.7	-0.7	10.7*	0.3	13.7
C=CCNC(=O)c1c(N)n(-c2ccc3c(c2)OCO3)c2nc3ccccc3nc12	0.8	3.2	1.1	8.7*	1.0	0.7
CC(C)COc1cccc(-c2cc(C(=O)N/N=C/c3ccncc3)c3ccccc3n2)c1	2.5	17.2	-0.8	9.6*	27.5	6.5
O=C(Nc1ccccc1)Nc1nc(-c2ccccc2)cs1	-5.1	-6.8	-0.1	2.6	-5.4	2.7
Nc1[nH]c(C(=O)c2ccc(Cl)cc2)c(-c2ccc(Br)cc2)c1C(=O)NCc1ccc(Cl)cc1Cl	-0.7	nt	nt	nt	nt	nt
COCCN1C(=O)[C@H]2C[C@@]13O[C@H](C1CCCCC1)N=C3CC1c3ccccc3C[C@@]12C (stereo not given in full)	0.7	nt	nt	nt	nt	nt
CCOC(Cn1c(SCC(=O)Nc2cc(C)on2)nc2ccccc2c1=O)OCC	1.3	0.7	-0.7	-1.8	-0.3	-0.7
Cc1ccccc1NC(=S)NC1CCCC1	10.0	-6.4	0.1	-1.4	-17.5	-0.4
Cc1cc(C)c(S(=O)(=O)NCC23C=CC(O2)C2C(=O)N(c4ccccc4)C(=O)C23)c(C)c1 (stereo not given)	-11.3	1.1	-0.3	-2.6	76.9*	0.4
COC1=C[C@H](C(=O)NC2CCN(Cc3ccccc3)CC2)[C@@]2(C)Cc3ccccc3[C@H]2CC1=O	-10.6	nt	nt	nt	nt	nt
CCn1c2ccccc2nc2cc3c(cc21)c(Cl)c(=O)c1ccccc13	-1.8	4.2	nt	-2.0	118.6*	nt
O=C(Nc1ccc(F)cc1)N[C@@H]1C[C@@H]2O[C@H](CO)CC[C@@H]2O[C@@H]1CCc1ccc(C2=CCCC2)cc1	-18.7	nt	nt	nt	nt	nt
SMILES	HGIII-sPLA2 inh	MC4R antag cAMP	A1 inh	MC4R barr agon	Exocytosis inh	NTR1 ag
CCc1ccc(NC(=O)CSc2nc(=O)n(CCN(C)C)c3c2CCCC3)cc1	-8.2	10.0	0.5	-3.8	-2.7	0.8
CCOC(=O)C1=C(O)c2ccccc2C(=O)/C1=C\c1ccc(CC)cc1	nt	3.3	0.3	5.4	101.5*	nt
Cc1c2cnn(CC(=O)Nc3c(F)c(F)cc(F)c3F)c(=O)c2c(C)n1Cc1ccccc1F	-1.8	22.0	0.2	25.1*	1.2	-0.1
CCn1nc([N+](=O)[O-])c(C(C#N)c2nc3cc(C(F)(F)F)ccc3s2)c(Cl)c1=O (stereo not given)	-34.0	16.0	0.0	-1.9	83.2*	26.2
CCOC(=O)Cc1ccc(Nc2nc(NCc3ccccc3)nc3ccsc23)cc1	-11.6	9.9	nt	8.5*	32.6	nt
Cc1ccc(CNc2oc(COc3ccccc3Cl)nc2C#N)cc1	-7.1	3.4	-0.1	9.5*	-8.8	4.4
S=C(SCc1cc(Cl)cc2c1OCOC2)N1CCSCC1	3.4	nt	nt	nt	nt	nt
COc1ccc(Sc2cccc3c2S(=O)(=O)N([C@H](C)c2ccccc2)C[C@@H](COCc2ccccc2)O3)cc1OC	-6.0	nt	nt	nt	nt	nt
CCOc1cc(C2c3c(oc4ccccc4c3=O)C(=O)N2c2nccs2)ccc1O (stereo not given)	-6.1	-3.8	0.0	9.5*	1.6	3.6
C[C@H]1[C@@H](NC(=O)c2ccc(O)cc2)CC[C@@]23CCCN2C(=O)CCC[C@@H]13	2.2	nt	nt	nt	nt	nt
O=C(c1ccc(F)cc1Cl)N(Cc1ccccn1)CC1CCCO1 (stereo not given)	7.1	nt	nt	nt	nt	nt
Cc1ccc(Cn2c(SCC(=O)Nc3cc(C)on3)nc3ccccc3c2=O)cc1	7.8	-7.6	-1.3	8.8*	1.3	4.9
O=C(Nc1ccc([N+](=O)[O-])cc1)c1nc[nH]c1C(=O)NC1CCCCC1	9.8	4.3	47.4*	-2.8	-0.4	12.9
COc1ccc2c(c1)OC[C@H]1[C@H]2N2C(=O)c3ccc(C)cc3NC(=O)[C@@]2(C)[C@H]1c1ccccc1	40.4*	6.5	0.0	-0.6	-4.6	-2.6
Cc1cc2ccccc2nc1SCC(=O)NC1CCCC1	-6.9	10.7	-0.3	-1.1	0.1	nt
O=C1C=CC(=O)N1c1ccc(OC(F)F)cc1	19.9*	36.6*	-3.8	-1.8	6.8	nt
COc1ccc(/C=C\C(=O)O[C@@H]2C(O)C(O[C@@H]3OC(C)[C@H](O[C@@H]4OCC(O[C@H]5O[C@H](CO)[C@@H](O)C(O)C5O)C(O)C4O)C(O)C3O)[C@H](OC(=O)[C@]34CCC(C)(C)C[C@@H]3C3=CCC5[C@@]6(C)CC(O)C(O[C@@H]7OC(CO)C(O)[C@H](O)[C@H]7O)[C@@](C)(C(=O)O)C6CC[C@@]5(C)[C@]3(CO)CC4)O[C@H]2C)cc1 (stereo not given in full)	nt	66.4*	1.4	-0.8	10.9	12.1
CC(C)OC(=O)CSc1nnc(C2CCCCC2)n1N	0.0	0.4	-0.6	-0.3	-0.1	1.1
COc1cc(C(Nc2ccccn2)c2ccc3ccc(C)nc3c2O)cc(OC)c1O (stereo not given)	nt	-7.5	-1.4	-4.3	104.6*	34.8
CCCCCC(=O)Nc1cc(N(C)C)nc2ccccc12	-2.4	8.2	-0.1	-0.6	2.9	1.9
CCCCC(=O)NNC(=S)NCc1ccccc1	10.6	8.4	0.1	-2.3	0.3	0.4
CCCCn1c(N)c(N(C(=O)CSc2nnnn2-c2ccccc2)C2CCCC2)c(=O)[nH]c1=O	10.6	10.2	-1.3	-0.9	1.8	-1.2
N=c1n(CCN2CCCCC2)c2ccccc2n1CC(O)c1ccc(Cl)c(Cl)c1 (stereo not given)	3.6	13.1	-0.9	1.3	38.8	4.3
N#CCn1nnc(-c2ccc3c(c2)OCO3)n1	-7.5	22.6	6.7*	1.2	0.4	0.4
Cc1ccccc1C(=O)NC1CCCCN(Cc2cccc(C(F)(F)F)c2)C1=O (stereo not given)	6.7	nt	nt	nt	nt	nt
N#Cc1ccc(OCC(=O)Nc2nc(-c3cccnc3)cs2)cc1	0.2	4.5	0.5	9.1*	-3.6	0.3
Cc1ccc(N(C(=O)CCC(=O)Nc2cc(C)on2)C(C(=O)NC2CCCC2)c2cccs2)cc1 (stereo not given)	-13.4	16.2	-0.2	-0.3	-1.6	0.5
CCN(CC)CC(O)Cn1c2ccccc2c2ccccc21 (stereo not given)	6.9	-2.6	0.5	0.5	-0.2	-0.7
